Data from the RNAGym collection of RNA variant scans (doi:10.1038/s41586-018-0170-7).

B1: tRNA (parent)
chain: GUUCCGUUGGCGUAAUGGUAACGCGUCUCCCUCCUAAGGAGAAGACUGCGGGUUCGAGUCCCGUACGGAACG

Variants of: B1
Test: yeast fitness, log relative to wild type (ln ratio); higher = fitter; tRNA-Arg(CCU), competitive growth, 37 C, 1 M NaCl
Outline: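 Fitness is the natural log of each genotype's generations divided by the wild type's. Generations were derived as OD-scaled log2 output/input frequency from 125 bp paired-end Illumina counts, weighting replicates by inverse variance. Pools of the tRNA-Arg(CCU) variant library, on a HIS3 centromeric plasmid in BY4742 lacking the chromosomal gene, grew ~6.5 generations (~26.5 h) in SC-HIS 1M NaCl at 37 °C after 4 generations in SC-HIS at 30 °C.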

Variant | yeast fitness (ln)
G1A U2G A69G A70U C71U | -0.0282
G1A U2C G6A C27U A43C C46U A70U C71U | -0.153
G1A U2G A43C C46U C66A A70U | -0.125
G1A U2G A43C C46U C66A A70G | -0.26
G1A U2G A70G | -0.0928
G1A U2G A70U | -0.124
G1A U2C G6U C27U C46U A69G A70G C71U | -0.272
G1A U2G C27U A43C C46U C66A A70G C71U | -0.224
G1A U2C G6A C27U A43C C66U A70G | -0.3
G1A U2C G6U C27U A43C C46U A70G | -0.207
G1A U2C G6U C27U A43C C46U A70U | -0.151
G1A U2G A43C | -0.0767
G1A U2C G6U A43C C46U A70U C71U | -0.144
G1A U2C G6A C27U C46U C66U A70G C71U | -0.00474
G1A U2C G6U C66A C71U | -0.115
G1A U2C G6U A43C A69G A70G C71U | -0.268
G1A U2C G6U A43C C46U | 0.0223
G1A U2C G6U C46U C66A | -0.141
G1A U2C G6U C46U C66U A69G A70U C71U | -0.317
G1A U2C G6U C46U C66A A70U C71U | -0.0961
G1A U2C G6U A43C C66A A70G | -0.0507

Variant | yeast fitness (ln)
G1A U2C G6A C27U A43C C66U A70G C71U | -0.0683
G1A U2G C27U | -0.0429
G1A U2C G6U C66A A69G A70U | 0.0124
G1A U2C G6U C66A A69G A70G | -0.126
G1A U2G C27U A43C A70U C71U | -0.167
G1A U2C G6U A69G A70U | -0.152
G1A U2G A43C C46U A69G A70G C71U | -0.226
G1A U2C G6U C66U A69G A70G C71U | -0.221
G1A U2C G6U C66U A70U | -0.153
G1A U2C G6U C66U A70G | -0.302
G1A U2G C27U A43C C46U C66A A69G A70U C71U | -0.456
G1A U2C G6A C27U C46U C66U A70U C71U | -0.364
G1A U2C G6A C66U A69G A70G C71U | -0.0247
G1A U2C G6U A43C C46U C66A A69G A70G C71U | -0.0061
G1A U2C G6U C27U C46U A70G C71U | -0.203
G1A U2C G6A C27U C46U A69G A70U | -0.07
G1A U2C G6A C46U C66U A70U | -0.182
G1A U2C G6A C46U C66U A70G | -0.0233
G1A U2C G6U C27U A43C A69G A70U C71U | -0.282
G1A U2C G6U C71U | -0.159
G1A U2C G6U C27U A43C C46U C66U A69G A70U C71U | -0.398

Variant | yeast fitness (ln)
G1A U2C G6U A43C C46U A69G A70U C71U | -0.343
G1A U2C G6U C27U A43C C46U C66U A70U | -0.243
G1A U2G C27U A43C A69G A70G | -0.263
G1A U2G C27U A43C A69G A70U | -0.281
G1A U2C G6U A43C C46U C66U A70U | -0.167
G1A U2C G6U A43C C46U C71U | -0.143
G1A U2C G6U A69G A70G C71U | -0.367
G1A U2C G6U C27U A43C C66A A70G | -0.299
G1A U2G C27U A43C A69G C71U | -0.37
G1A U2C G6U C27U A43C C66U A69G A70U C71U | -0.42
G1A U2C G6U C27U A43C A69G A70G C71U | -0.238
G1A U2C G6A C46U C66U C71U | -0.0596
G1A U2G C27U A43C C46U A69G A70U C71U | -0.399
G1A U2G A43C C66U A69G A70G | -0.328
G1A U2G A43C C66U A69G A70U | -0.287
G1A U2C G6U C27U C66U A70U | -0.176
G1A U2C G6U C27U A43C C66A A70G C71U | -0.0539
G1A U2C G6U C46U C66U A70U C71U | -0.203
G1A U2C G6A C27U A43C C66U A69G A70G C71U | -0.255
G1A U2C G6U C27U C46U A69G A70U C71U | -0.392
G1A U2C G6A C27U C66U A70U C71U | -0.261

Variant | yeast fitness (ln)
G1A U2C G6A C27U A43C C46U C66U C71U | -0.128
G1A U2G A43C C46U C66A A69G C71U | -0.335
G1A U2C G6U A43C C46U A70G C71U | -0.359
G1A U2C G6U A43C C46U C66A A70U | -0.177
G1A U2C G6U A43C C46U C66A A70G | -0.000562
G1A U2G A43C C46U C66A A69G A70G C71U | -0.24
G1A U2C G6A C46U C66U A69G A70G C71U | -0.0172
G1A U2G C27U A43C A69G A70U C71U | -0.353
G1A U2C G6U C46U C66A A70G C71U | -0.0251
G1A U2C G6U C27U C66A A70G C71U | -0.0489
G1A U2C G6U A43C C46U A69G A70G C71U | -0.124
G1A U2C G6U A43C C46U C66U A69G A70G C71U | -0.201
G1A U2G A43C C46U | -0.042
G1A U2C G6U A43C A70U C71U | -0.195
G1A U2C G6U C27U A43C C46U C66A A70G C71U | -0.0221
G1A U2C G6A C27U C46U A69G A70G C71U | -0.489
G1A U2G C27U A43C C46U C66A A69G A70G | -0.146
G1A U2C G6U C27U C46U A69G A70U | -0.219
G1A U2C G6U C27U C46U A69G A70G | -0.176
G1A U2C G6A C27U C46U | -0.0428
G1A U2G A43C C66U | -0.246
